How the values were obtained:
Format in all cases: functional, cell-based
PC-3 = assay: Antiproliferative activity against human PC-3 cells assessed as inhibition of cell proliferation measured by MTT assay
Method in brief: (§1)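 Tumour cell panel: HCT116 (colorectal carcinoma), PC3 (prostate adenocarcinoma), HL60 (acute promyelocytic leukaemia), SNB19 (astrocytoma). Antiproliferative effect reported as half-maximal inhibitory concentration (IC50, µM) for each line.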

SNB-19 = assay: Antiproliferative activity against human SNB-19 cells assessed as inhibition of cell proliferation measured by MTT assay; method in brief: as §1
HCT-116 = assay: Antiproliferative activity against human HCT-116 cells assessed as inhibition of cell proliferation measured by MTT assay; method in brief: as §1
HL-60 = assay: Antiproliferative activity against human HL-60 cells assessed as inhibition of cell proliferation measured by MTT assay; method in brief: as §1
B16-F10 = assay: Antiproliferative activity against mouse B16-F10 cells assessed as inhibition of cell proliferation
A549 = assay: Antiproliferative activity against human A549 cells assessed as inhibition of cell proliferation
HeLa = assay: Cytotoxicity against human HeLa cells assessed as inhibition of cell viability

Structure (SMILES) | IC50 (PC-3) [µM] | IC50 (HCT-116) [µM] | IC50 (HL-60) [µM] | IC50 (B16-F10) [µM] | IC50 (A549) [µM] | IC50 (SNB-19) [µM] | IC50 (HeLa) [µM]
Cc1ccc(-c2cc(C(F)(F)F)nn2-c2ccc(S(N)(=O)=O)cc2)cc1 [CELECOXIB] |  |  |  | 16.2 | 16.3 |  | 
Nc1nc(-c2ccc([N+](=O)[O-])cc2)cc(-c2cnn(-c3ccccc3)n2)n1 | > 200 | 133 | > 200 |  |  | 132 | 
Nc1nc(-c2ccccc2)cc(-c2cn(-c3ccccc3)nc2-c2ccc([N+](=O)[O-])cc2)n1 |  |  |  |  |  |  | 5.47

The next lines start with results.

IC50 (PC-3) [µM] | IC50 (HCT-116) [µM] | IC50 (HL-60) [µM] | IC50 (B16-F10) [µM] | IC50 (A549) [µM] | Structure (SMILES) | IC50 (SNB-19) [µM] | IC50 (HeLa) [µM]
142 | 120 | 66.5 |  |  | Nc1nc(-c2ccccc2)cc(-c2cnn(-c3ccccc3)n2)n1 | > 200 | 
33.6 | 57 | 70.3 |  |  | Nc1nc(-c2ccccc2)cc(-c2cccs2)n1 | 85.1 | 
58.2 | 95.3 | 68.2 |  |  | Nc1ccc(-c2cc(-c3cnn(-c4ccccc4)n3)nc(N)n2)cc1 | 106 | 
81.5 | 55.5 | 29.3 |  |  | Nc1nc(-c2ccccc2)cc(-c2ccc[nH]2)n1 | 174 | 
